Reference: ChEMBL document CHEMBL3580567 (J Med Chem, 2015)
Values after ≈ are worked out from the molar mass of the structure shown. Active and inactive are the calls of the source. The rule behind the calls is not given here.

Experiments:
[1] = Thermodynamic solubility in phosphate buffer at pH 7.4 after 24 hrs by UV spectra analysis; assay type: physicochemical; settings: read-out: Therm_solubility
Method in brief: (§1)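 Thermodynamic solubility: about 1 mg of solid was saturated in 200 µL buffer and stirred 24 h at rt at 320 rpm, then centrifuged. Supernatant was diluted with buffer-MeCN 80:20 and read by UV at its absorbance maximum. Values were quantified against a calibration line from a 10 mM DMSO stock, checked with a quality-control standard. Runs were in triplicate. The buffers were pH 7.4 phosphate 45 mM and NH4Cl for the basic pH.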

[2] = (§2) Induction of primary neuronal stem cell differentiation derived from subgranular zone of dentate gyrus of Wistar rat hippocampus assessed as upregulation of TuJ1 expression at 10 uM incubated for 7 days followed by 48 hrs incubation in presence of serum and absence of EGF by DAPI staining-based fluorescence microscopic analysis; assay type: functional; settings: Primary neuron
Method in brief: (§3)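 Neurospheres came from the SGZ of the dentate gyrus of adult male Wistar rats (8-12 weeks). They were grown in DMEM/F12 with 10 ng/mL EGF, 10 ng/mL FGF and B27. After 3 days, cultures were treated with compounds for 7 days. They were then plated on poly-L-lysine coverslips for 48 h with serum and without growth factors. Cells were immunostained for TuJ1 and MAP-2 with DAPI nuclei. Positive cells were counted by fluorescence microscopy in five NS per condition over three independent experiments. Untreated cultures gave basal values.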

[3] = (§4) Induction of primary neuronal stem cell maturation derived from subgranular zone of dentate gyrus of Wistar rat hippocampus assessed as upregulation of MAP-2 expression at 10 uM incubated for 7 days by DAPI staining-based fluorescence microscopic analysis; assay type: functional; settings: Primary neuron; method in brief: as §3
[4] = as §2, with “analysis in presence of melatonin receptor antagonist luzindole” for “analysis”; assay type: functional; settings: Primary neuron; method in brief: as §3
[5] = as §4, with “analysis in presence of melatonin receptor antagonist luzindole” for “analysis”; assay type: functional, tissue-based; settings: Primary neuron; method in brief: as §3
[6] = Solubility in the water; assay type: physicochemical; settings: buffer
[7] = species on record: Homo sapiens; assay: Selectivity ratio of Ki for human melatonin receptor-1 to Ki for human melatonin receptor-2
[8] = target: T1, Melatonin receptor type 1A (Homo sapiens, UniProt P48039); assay: Agonist activity at human melatonin receptor-1 transfected in CHO cell membranes after 1 hr by GTPgammaS binding assay relative to melatonin; assay type: functional
Method in brief: (§5)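 CHO membranes (20 µg/mL) stably expressing human MT1 or MT2 in 20 mM HEPES pH 7.4, 100 mM NaCl, 3 µM GDP, 3 mM MgCl2, 20 µg/mL saponin. Incubated with 0.2 nM [35S]GTPγS for 1 h at rt, then filtered. Non-specific binding defined with 10 µM GTPγS. Seven concentrations in duplicate; EC50 and Emax fitted.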

[9] = target: T2, Melatonin receptor type 1B (Homo sapiens) (UniProt P49286); assay: Agonist activity at human melatonin receptor-2 transfected in CHO cell membranes after 1 hr by GTPgammaS binding assay relative to melatonin; assay type: functional; method in brief: as §5
T2 sequence (whole entry): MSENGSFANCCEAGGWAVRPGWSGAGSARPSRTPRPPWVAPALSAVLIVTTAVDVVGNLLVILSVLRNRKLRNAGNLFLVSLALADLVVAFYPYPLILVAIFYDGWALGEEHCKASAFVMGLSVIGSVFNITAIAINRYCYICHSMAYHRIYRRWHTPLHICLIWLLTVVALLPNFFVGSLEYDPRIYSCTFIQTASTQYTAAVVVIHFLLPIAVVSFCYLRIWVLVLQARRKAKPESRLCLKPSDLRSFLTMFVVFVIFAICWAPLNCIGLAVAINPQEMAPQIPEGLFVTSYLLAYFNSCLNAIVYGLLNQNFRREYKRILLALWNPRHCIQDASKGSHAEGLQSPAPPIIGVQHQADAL

[10] = target: T1, Melatonin receptor type 1A; assay: Displacement of 2-[125I]-iodomelatonin from human melatonin receptor-1 transfected in CHO cell membranes after 120 mins
[11] = target: T3, Melatonin receptor type 1B (Homo sapiens, UniProt P49286); assay: Displacement of 2-[125I]-iodomelatonin from human melatonin receptor-2 transfected in CHO cell membranes after 120 mins
T3 sequence (P49286 whole entry): T2 sequence (whole entry)

[12] = target: T1, Melatonin receptor type 1A; assay: Agonist activity at human melatonin receptor-1 transfected in CHO cell membranes after 1 hr by GTPgammaS binding assay; assay type: functional
[13] = target: T3, Melatonin receptor type 1B; assay: Agonist activity at human melatonin receptor-2 transfected in CHO cell membranes after 1 hr by GTPgammaS binding assay; assay type: functional
[14] = target: T4, 5-hydroxytryptamine receptor 1A (Rattus norvegicus, UniProt P19327); assay: Displacement of [3H]8-OH DPAT from rat 5HT1A receptor expressed in CHO cells after 30 mins by liquid scintillation counting analysis; assay type: cell-based
T4 sequence (P19327 whole entry): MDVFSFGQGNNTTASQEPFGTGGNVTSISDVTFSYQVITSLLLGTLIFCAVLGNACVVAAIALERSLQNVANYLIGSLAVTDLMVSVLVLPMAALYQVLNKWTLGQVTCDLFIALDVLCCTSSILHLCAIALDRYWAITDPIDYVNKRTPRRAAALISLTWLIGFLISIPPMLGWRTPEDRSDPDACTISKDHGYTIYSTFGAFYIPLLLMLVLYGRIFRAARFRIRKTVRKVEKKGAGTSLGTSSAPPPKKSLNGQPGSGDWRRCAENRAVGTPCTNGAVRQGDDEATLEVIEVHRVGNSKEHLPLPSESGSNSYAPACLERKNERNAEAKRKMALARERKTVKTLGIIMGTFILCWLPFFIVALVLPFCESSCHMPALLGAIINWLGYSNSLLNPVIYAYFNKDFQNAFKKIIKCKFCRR

[15] = target: 5-hydroxytryptamine receptor 2A (Rattus norvegicus, UniProt P14842); assay: Displacement of [3H]DOB from rat 5HT2A receptor expressed in mouse NIH/3T3 cells after 30 mins by liquid scintillation counting analysis; assay type: cell-based
[16] = Thermodynamic solubility in buffer at pH 5.5 after 24 hrs by UV spectra analysis; assay type: physicochemical; settings: read-out: Therm_solubility
[17] = Thermodynamic solubility in NH4Cl buffer at pH 9.3 after 24 hrs by UV spectra analysis; assay type: physicochemical; settings: read-out: Therm_solubility; method in brief: as §1
[18] = Permeability of the compound at 100 ug/ml after 240 mins by PAMPA; assay type: physicochemical; settings: 4 h
Method in brief: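 For PAMPA-BBB, the filter was coated with porcine brain lipid in dodecane (20 mg/mL). Donor compound was 100 µg/mL in PBS:ethanol 70:30, pH 7.4, and the acceptor held PBS:ethanol 70:30. Plates were incubated 240 min at 25 °C. Acceptor concentration was read by UV-Vis at five wavelengths in four wells, over at least three runs. Eleven quality-control standards were included.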

[19] = target: T3, Melatonin receptor type 1B; assay: Agonist activity at human recombinant melatonin receptor-2 expressed in CHO cells assessed as decrease of cAMP level after 10 mins by HTRF assay; assay type: functional, cell-based
Method in brief: (§6)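 Functional agonist profiling was done by CEREP on cells expressing human recombinant MT receptors. MT1 was read by cellular dielectric spectroscopy and MT2 by homogeneous time-resolved fluorescence. The protocols are those on the company website.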

[20] = target: T2, Melatonin receptor type 1B (Homo sapiens); assay: Agonist activity at human recombinant melatonin receptor-2 expressed in CHO cells assessed as decrease of cAMP level after 10 mins by HTRF assay relative to melatonin; assay type: functional, cell-based
[21] = target: T1, Melatonin receptor type 1A; assay: Agonist activity at human recombinant melatonin receptor-1 expressed in CHO cells assessed as effect on impedance by cellular dielectric spectroscopy; assay type: cell-based; method in brief: as §6
[22] = target: T1, Melatonin receptor type 1A; assay: Agonist activity at human recombinant melatonin receptor-1 expressed in CHO cells assessed as effect on impedance by cellular dielectric spectroscopy relative to melatonin; assay type: cell-based

T1 sequence (P48039 whole entry): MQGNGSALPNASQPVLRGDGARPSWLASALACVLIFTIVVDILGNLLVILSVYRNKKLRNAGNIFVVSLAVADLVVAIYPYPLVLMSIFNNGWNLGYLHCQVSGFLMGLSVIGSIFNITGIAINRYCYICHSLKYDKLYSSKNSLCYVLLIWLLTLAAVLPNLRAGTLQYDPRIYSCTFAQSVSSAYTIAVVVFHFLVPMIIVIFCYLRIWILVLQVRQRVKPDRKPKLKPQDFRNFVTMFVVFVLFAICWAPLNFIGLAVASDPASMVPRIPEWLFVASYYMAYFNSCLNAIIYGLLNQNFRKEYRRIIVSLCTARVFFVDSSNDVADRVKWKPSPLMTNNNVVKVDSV
Chain of 5-hydroxytryptamine receptor 2A (P14842 whole entry): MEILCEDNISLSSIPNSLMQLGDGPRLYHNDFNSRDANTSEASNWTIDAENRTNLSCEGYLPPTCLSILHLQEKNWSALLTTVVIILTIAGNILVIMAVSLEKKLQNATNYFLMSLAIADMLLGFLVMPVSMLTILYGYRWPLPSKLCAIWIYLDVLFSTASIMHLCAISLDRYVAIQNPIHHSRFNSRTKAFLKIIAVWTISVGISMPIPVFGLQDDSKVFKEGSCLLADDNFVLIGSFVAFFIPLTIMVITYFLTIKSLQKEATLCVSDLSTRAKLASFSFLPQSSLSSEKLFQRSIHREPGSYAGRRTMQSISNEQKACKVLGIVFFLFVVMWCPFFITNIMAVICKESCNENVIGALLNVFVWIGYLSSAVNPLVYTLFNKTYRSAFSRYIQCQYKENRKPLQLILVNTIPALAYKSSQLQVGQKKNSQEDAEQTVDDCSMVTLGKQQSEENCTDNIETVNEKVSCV

Structure (SMILES)	solubility thermodynamic at 24 h [1] [µM]	Ratio Ki [7]	Emax [8] [%]	Emax [9] [%]	Ki [10] [nM]	Ki [11] [nM]	EC50 [12] [nM]	EC50 [13] [nM]	also measured
COc1ccc2[nH]cc(CCNC(C)=O)c2c1 [MELATONIN]	6640 (≈ 1540 µg/mL)	–	–	–	–	–	–	–	Activity [2]: Active; Activity [3]: Active; Activity [4]: inactive; Activity [5]: inactive; solubility [6]: 400 µM (≈ 92.9 µg/mL)
COc1ccc2cccc(CCNC(C)=O)c2c1 [AGOMELATINE]	804 (≈ 196 µg/mL)	–	–	–	–	–	–	–	–
C#CCNC(=O)CCc1c[nH]c2ccc(OC)cc12	–	5	106	99	–	–	–	–	Activity [2]: Active; Activity [3]: inactive
COc1ccc2[nH]cc(CCN(C)C)c2c1 [MEBUFOTENIN]	–	10	62	28	210	16	257	112	Ki [14]: 11 nM; Ki [15]: 92 nM
C=CCNC(=O)CCc1c[nH]c2ccc(OC)cc12	–	5.5	92	88	2.5	0.45	204	11	–
CCn1c(Cc2c[nH]c3ccc(OC)cc23)n[nH]c1=S	–	–	–	–	> 1000	220	–	> 1000	–
COc1ccc2[nH]cc(Cc3n[nH]c(=O)o3)c2c1	–	–	–	–	> 1000	160	–	> 1000	–
C=CCNC(=O)Cc1c[nH]c2ccc(OC)cc12	–	3.5	64	70	17	4.9	525	132	–
COc1ccc2[nH]cc(Cc3ncc(C)o3)c2c1	–	–	23	–	280	> 1000	989	–	–
COc1ccc2[nH]cc(CCc3n[nH]c(=O)n3C)c2c1	1100 (≈ 301 µg/mL)	–	–	–	> 1000	> 1000	–	–	solubility thermodynamic at 24 h [16]: 860 µM (≈ 234 µg/mL); solubility thermodynamic at 24 h [17]: 1410 µM (≈ 383 µg/mL)
COc1ccc2[nH]cc(Cc3nc(C)no3)c2c1	1160 (≈ 283 µg/mL)	3.9	16	48	170	44	711	295	–
COc1ccc2[nH]cc(CCc3n[nH]c(=O)o3)c2c1	2100 (≈ 544 µg/mL)	10	26	30	35	4	326	29	solubility thermodynamic at 24 h [16]: 1410 µM (≈ 365 µg/mL); solubility thermodynamic at 24 h [17]: 7920 µM (≈ 2050 µg/mL); Activity [2]: Active; Activity [3]: Active; Activity [4]: inactive; Activity [5]: inactive; permeability [18]: permeable; EC50 [19]: 5.5 nM; Emax [20]: 97%; EC50 [21]: 48 nM; Emax [22]: 100%
COc1ccc2[nH]cc(CCc3nnco3)c2c1	–	8.6	–	25	570	68	> 1000	457	–
COc1ccc2[nH]cc(CCc3ncc(C)o3)c2c1	–	–	–	32	> 1000	498	–	503	–
CCNc1nnc(Cc2c[nH]c3ccc(OC)cc23)s1	1420 (≈ 409 µg/mL)	> 500	–	35	> 1000	17	–	110	solubility thermodynamic at 24 h [16]: 1720 µM (≈ 495 µg/mL); solubility thermodynamic at 24 h [17]: 1440 µM (≈ 414 µg/mL); Activity [2]: Active
COc1ccc2[nH]cc(Cc3n[nH]c(=O)n3C)c2c1	–	–	–	–	> 1000	560	–	> 1000	–
COc1ccc2[nH]cc(CCc3nc(C)no3)c2c1	–	–	–	–	> 1000	> 1000	–	–	–
COc1ccc2[nH]cc(CCc3n[nH]c(=S)o3)c2c1	3460 (≈ 953 µg/mL)	–	–	32	> 1000	530	–	1100	solubility thermodynamic at 24 h [16]: 907 µM (≈ 250 µg/mL); solubility thermodynamic at 24 h [17]: 18700 µM (≈ 5140 µg/mL)
COc1ccc2[nH]cc(Cc3nnc(C)o3)c2c1	970 (≈ 236 µg/mL)	10	–	24	210	16	> 1000	71	–
CCn1c(CCc2c[nH]c3ccc(OC)cc23)n[nH]c1=S	137 (≈ 41.4 µg/mL)	–	–	–	> 1000	> 1000	–	–	solubility thermodynamic at 24 h [16]: 131 µM (≈ 39.6 µg/mL); solubility thermodynamic at 24 h [17]: 208 µM (≈ 62.9 µg/mL)
CC(=O)NCCc1c(Cc2ccccc2)[nH]c2ccccc12	–	–	–	–	–	–	–	–	Activity [2]: inactive
COc1ccc2[nH]cc(Cc3n[nH]c(=S)o3)c2c1	–	–	–	–	> 1000	535	–	> 1000	–
C#CCNC(=O)Cc1c[nH]c2ccc(OC)cc12	–	3.6	67	82	14	3.8	289	81	–
